Shown are actives, neighbours in structure and some others; about 2.3% of the full set was active somewhere.
GPR7 antagonist: GPR7 receptor antagonists, primary screen, cell-based, fluorescence, single concentration; Neuropeptides B/W receptor type 1 (Homo sapiens), P48145; GPR7-expressing cells, fluorescence antagonist assay; inhibition, % at 4.4 µM; 1.1% of 290,000 active; AID 1861, 2009; in the data active means inhibition above about 16%, passing the limit was not always enough;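 further: cells stimulated with the agonist NPW; 0% = agonist with vehicle and 100% = vehicle without agonist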
ZTA DNA inh: counter-screen for EBNA-1 inhibitors: inhibitors of Epstein-Barr virus ZTA; inhibition, % at 11 µM; 0.15% of 320,000 active; ZTA-DNA binding, fluorescence polarization; AID 2234; in the data active means inhibition above about 33%
Target sequence (P03206 whole entry, looked up): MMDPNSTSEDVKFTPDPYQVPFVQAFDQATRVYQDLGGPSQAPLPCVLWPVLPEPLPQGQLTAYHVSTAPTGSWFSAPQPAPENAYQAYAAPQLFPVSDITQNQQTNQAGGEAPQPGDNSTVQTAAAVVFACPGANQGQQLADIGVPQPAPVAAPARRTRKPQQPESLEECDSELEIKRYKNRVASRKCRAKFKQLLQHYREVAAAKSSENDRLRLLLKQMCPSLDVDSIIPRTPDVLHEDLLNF
EBV gp42 inh: Epstein-Barr virus gp42 inhibitors, primary screen, biochemical, uHTS, fluorescence polarization; Fluorescence polarization binding assay, mP read-out; inhibition, % (tested at 21.74 µM); 0.42% of 220,000 active; Glycoprotein 42 (Epstein-Barr virus (strain AG876)), Q1HVG2; in the data active means inhibition above about 50%
Target sequence (Q1HVG2 whole entry, looked up): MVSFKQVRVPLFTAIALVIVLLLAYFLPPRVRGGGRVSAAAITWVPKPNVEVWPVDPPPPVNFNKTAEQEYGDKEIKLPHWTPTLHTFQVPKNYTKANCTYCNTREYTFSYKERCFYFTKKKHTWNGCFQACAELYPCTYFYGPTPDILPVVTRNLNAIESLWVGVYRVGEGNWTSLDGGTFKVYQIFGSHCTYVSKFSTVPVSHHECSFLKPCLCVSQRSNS
EBNA-1 inh: EBNA-1 DNA-binding inhibitors, primary screen, biochemical, fluorescence polarization; 0.34% of 300,000 active; AID 1950, 2009; inhibition, % at 14.8 µM; in the data active means inhibition above about 28%
HCV core dimer: inhibitors of HCV core protein dimerization, primary screen, biochemical, TR-FRET, high-throughput; TR-FRET GST/Flag-core106 dimerization, 1536-well; inhibition, % at 5 µM; 0.33% of 300,000 active; AID 1899, 2009;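 active means inhibition above the mean of all tested compounds plus 3 SD, set per screening campaign, cut at about 45% in these data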
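assay system = GST-tagged and Flag-tagged HCV core protein residues 1-106 | controls = unlabelled core106 and no-GST-core106 wells | incubation = compound-protein-antibody incubation 4 h at 22.5 °C | probe or stimulus = Eu donor and XL665 acceptor anti-tag antibodies | read-out = % inhibition based on acceptor/donor emission ratio | signal = TR-FRET 671 and 617 nm emission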
HCV NS3 hel inh: inhibitors of HCV NS3 helicase, primary screen, biochemical, Cy5 molecular beacon fluorescence; NS3 helicase DNA unwinding; AID 1800, 2009; inhibition, % at 10.9 µM; Hepatitis C virus NS3 helicase; 0.56% of 290,000 active;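 active means inhibition above the mean of all tested compounds plus 3 SD, set per campaign, cut at about 35% in these data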;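 further: 0% = DMSO wells and 100% = thioflavine S control wells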
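assay system = NS3 helicase fragment of HCV | buffer or medium = MOPS pH 6.5, MgCl2, DTT, Tween20, BSA | timing = 60 min unwinding reaction at 25 °C after ATP addition | signal = Cy5 beacon fluorescence read at start and 1 h | read-out basis = % inhibition of unwinding | control set = low DMSO, high thioflavine S at 110 µM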
GPR7 antag cf: GPR7 receptor antagonists, confirmation, cell-based, fluorescence, single concentration | shares compounds with GPR7 antagonist | GPR7-expressing cells, calcium fluorescence antagonist mode | inhibition, % at 4.4 µM | 52% of 2,400 active; in the data active means inhibition above about 24%;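 further: stimulated with the GPR7 agonist NPW; 0% = agonist plus vehicle and 100% = vehicle alone without agonist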
MCHR1 antagonist: MCHR1 antagonists in cells, counter-screen for GPR7 antagonist project, cell-based, fluorescence, human. shares compounds with GPR7 antagonist. MCHR1-expressing cells, fluorescence antagonist assay. inhibition, % at 4.4 µM. 62% of 2,400 active. AID 2148, 2009; in the data active means inhibition above about 22%;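 further: 0% = vehicle with agonist and 100% = vehicle without agonist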
An asterisk follows results filed as active; x = not tested or not shown.

SMILES	GPR7 antagonist	ZTA DNA inh	EBV gp42 inh	EBNA-1 inh	HCV core dimer	HCV NS3 hel inh	GPR7 antag cf	MCHR1 antagonist
COc1ccc(CNC(=O)CCSCc2ccccc2C)cc1	0.2	-31.4	7.5	6.5	-2.5	1.7	x	x
COc1ccc(C2CCCN2CC(O)COc2ccccc2C(C)C)cc1 (centres undefined)	24.1*	10.8	x	3.9	-1.2	-63.1	32.6*	41.0*
O=C1NC(=O)C(CC(=O)N(Cc2cccs2)C2(C(=O)NC3CCCC3)CCCCC2)N1 (centres undefined)	-2.2	4.6	-3.0	-3.9	4.0	2.2	x	x
COc1ccc(CN(C)CC(O)COC(c2ccc(OC)cc2)c2ccc(OC)cc2)cc1 (centres undefined)	28.2*	-11.6	x	-21.9	-3.5	-57.7	41.9*	30.6*
O=C(COc1ccc(Cl)cc1)Nc1ccc(C(=O)O)cc1NC(=O)COc1ccc(Cl)cc1	-6.3	3.1	x	13.6	12.9	-51.0	x	x
COC(=O)c1c(NC(=O)CN2CCCC(C)C2)c2c(C)cccc2n1C (centres undefined)	25.9*	2.5	1.8	0.9	2.0	29.1	14.1	27.1*
CC(=O)c1c(OC(=O)c2ccco2)c2ccccc2n1C	-16.2	-14.4	-6.8	-13.9	-40.8	9.0	x	x
N=c1c(C(=O)NC2CCCCC2)cc2c(=O)n3ccccc3nc2n1CCc1ccccc1	31.8*	-3.1	x	7.8	-3.5	-5.8	39.2*	24.5*
COC(=O)[C@@]1(Cc2ccc(F)cc2)[C@H]2c3cc(C(=O)N4CCCC4)n(Cc4ccc(C(F)(F)F)nc4)c3C[C@H]2CN1C(=O)c1ccccc1	28.8*	-18.6	-8.5	-3.6	10.9	3.5	38.9*	22.2*
CCCC(c1nnnn1C1CCCCC1)N1CCN(C2CCCC2)CC1 (centres undefined)	22.2*	-17.7	-19.6	-7.1	-5.1	-0.8	22.4	16.5
CCCCN(CCCC)S(=O)(=O)c1ccc(NC(=O)c2ccc([N+](=O)[O-])cc2Cl)cc1	22.8*	-7.7	6.4	-0.9	1.2	27.8	49.9*	72.6*
O=C(NCc1ccc(F)cc1)C1CC(=O)N(C2CCCC2)C1 (centres undefined)	x	6.7	x	x	x	x	x	x
COC(=O)Nc1nnc(/C=C/c2ccc(OC)cc2)s1	24.3*	2.1	-4.3	-6.8	-1.9	15.2	20.2	11.4
COc1cc(Cl)c(NS(=O)(=O)c2cc3[nH]c(=O)c(=O)[nH]c3cc2C)c(OC)c1	1.0	-2.6	x	11.6	2.5	9.4	x	x
Cc1csc(CN(C)C(=O)c2cn(Cc3cccc4ccccc34)nn2)n1	-12.0	8.7	x	-11.0	0.9	-4.6	x	x
O=C(CSc1nnc(-c2cccc(S(=O)(=O)N3CCCC3)c2)n1-c1ccccc1)Nc1cccc(C(=O)O)c1	-9.8	5.8	-8.8	0.4	2.8	4.1	x	x
COc1ccc(NC(=O)C(OC(=O)c2cnccn2)c2ccccc2)cc1Cl (centres undefined)	31.6*	-21.0	x	-3.0	-0.2	-9.3	18.8	20.0
O=C(NN=C1CCCC1)c1ccccc1OCCOc1ccccc1	22.1*	5.0	6.4	-10.3	2.6	-31.4	14.9	27.4*
N=c1c(C(=O)NC2CCCCC2)cc2c(=O)n3ccccc3nc2n1Cc1ccco1	-1.4	-10.2	x	-2.9	13.4	2.3	x	x
CN1CCC(NCCC(c2ccc(F)cc2)c2ccc(Cl)cc2)CC1 (centres undefined)	46.7*	x	x	x	x	-52.1	42.8*	40.8*
O=C(Nc1ccccc1)Nc1cccc(C(F)(F)F)c1	27.3*	1.2	11.0	-7.5	1.3	-5.8	40.5*	60.6*
Cc1nc2ccccc2n1CC(O)COc1ccc(Br)cc1 (centres undefined)	6.4	6.5	1.4	5.6	-4.1	3.8	x	x
O=C(Cc1cccs1)N(Cc1cccs1)C1(C(=O)NC2CCCCC2)CCCCC1	43.4*	18.8	-12.5	12.4	9.8	5.3	46.9*	61.1*

Screening data deposited in PubChem BioAssay by several laboratories.
